This is a sample that favours compounds with a hit; in the whole collection about 2.4% have one here.
NadD block: NadD (S. aureus) enzyme inhibition; purified NadD enzyme, colorimetric absorbance read-out; AID 602399; inhibition, % at 20 µM; 360,000 tested, 0.78% active; in the data active means inhibition above about 26%
DNMT1 block: DNMT1 (human) enzyme inhibition | DNMT1 molecular beacon, Hinp1I cleavage, fluorescence | 360,000 tested, 0.83% active | P26358 | inhibition (reported as % activation of signal), % at 10 µM | AID 588458; in the data active means inhibition above about 50%
SUMO1 PPI mod: modulators of human SUMO1-mediated protein-protein interactions. inhibition, % at 20 µM. P63165. 360,000 tested, 0.33% active. AID 602429. SUMO1 binding to a labelled peptide, TR-FRET, 1 h; in the data active means inhibition above about 37%
Target sequence (P63165 whole entry, looked up): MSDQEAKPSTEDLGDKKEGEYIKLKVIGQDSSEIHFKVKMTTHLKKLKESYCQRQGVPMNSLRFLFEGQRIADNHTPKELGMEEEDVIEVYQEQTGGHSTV
Scp-1 inhibitor: blocks human Scp-1 phosphatase activity. Recombinant Scp1, phosphopeptide, malachite green phosphate absorbance. inhibition, % at 20 µM. 340,000 tested, 0.88% active;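 active means inhibition above about 50% at 20 µM, limit read from the data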;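 further: plate controls were DMSO wells with enzyme for no effect and wells lacking enzyme for full effect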
Target sequence (Q9GZU7 76-261 limits assumed): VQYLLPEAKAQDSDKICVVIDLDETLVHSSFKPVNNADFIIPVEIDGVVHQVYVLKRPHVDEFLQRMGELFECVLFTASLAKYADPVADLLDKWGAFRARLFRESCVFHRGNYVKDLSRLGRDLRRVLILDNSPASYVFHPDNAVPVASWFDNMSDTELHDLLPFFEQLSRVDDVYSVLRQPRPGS
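Times: enzyme reaction 45 min at room temperature, colour 5 min, stabilisation 30 min. Material: SCP-1 catalytic fragment, aa 76-261. Medium: Acidic Tris acetate buffer with magnesium and detergent. Signal: colorimetric free-phosphate detection, absorbance 630 nm. Read-out basis: % inhibition of SCP-1 phosphate liberation. Reagent: Phosphorylated 17-residue peptide substrate.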
STEP block: blocks human striatal-enriched tyrosine phosphatase | recombinant STEP, OMFP fluorogenic substrate, fluorescence | AID 588621 | inhibition, % at 20 µM | 360,000 tested, 0.25% active;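 active means inhibition at 20 µM, scaled per plate between control wells, above about 37%, limit read from the data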;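 further: 0% = DMSO with enzyme and substrate and 100% = substrate only without enzyme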
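Measure: Control-normalized % inhibition with plate pattern correction | Test system: STEP phosphatase, cell-free reaction | Medium: pH 6.0 Bis-Tris with DTT and Tween 20 | Technique: Fluorescence, 480/540 nm | Times: Reaction 20 min, ambient temperature | Doses: Single compound dose of 20 µM, 1% DMSO final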
LMPTP block: blocks human LMPTP phosphatase | inhibition, % at 20 µM | recombinant LMPTP-A, OMFP fluorogenic substrate, fluorescence intensity | 360,000 tested, 0.22% active;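 active means compounds that cut the enzyme signal by at least half of the control window in the single-dose screen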;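 further: plate controls were DMSO wells with enzyme plus substrate for no effect and substrate without enzyme for full effect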
Target sequence (P24666 whole entry, looked up): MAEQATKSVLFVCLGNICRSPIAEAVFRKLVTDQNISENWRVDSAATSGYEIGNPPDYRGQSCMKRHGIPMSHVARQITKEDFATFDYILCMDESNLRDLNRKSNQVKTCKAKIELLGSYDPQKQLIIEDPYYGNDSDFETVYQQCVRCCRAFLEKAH
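Test system – LMPTP-A phosphatase enzyme · Quantity – 0.625 nM LMPTP-A final · Reagent – OMFP substrate, 400 µM final · Dosing – one test concentration per compound, 20 µM, with 3% DMSO overall · Timing – 50 min enzyme reaction at room temperature, protected from light · Detection – fluorescence intensity · Controls – substrate-only low control, DMSO enzyme-plus-substrate high control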
Starred values were filed as active, the others as inactive.

CCN(CC)Cc1cc(Nc2c3ccccc3nc3c4ccccc4n(C)c23)cc(CN(CC)CC)c1O was read as NadD block -2, DNMT1 block 20, SUMO1 PPI mod -47, Scp-1 inhibitor -8, STEP block 3 and LMPTP block 77*.
`CC(=O)Nc1cc(-c2ccccc2N(C)C)cn2c(-c3cccc(C(F)(F)F)c3)cnc12` gave NadD block 14, DNMT1 block 61*, SUMO1 PPI mod -10, STEP block -33 and LMPTP block -1.
CCOc1ccc(-n2c(C)cc(/C=C3/C(=N)N4C(=NC3=O)SN=C4S(C)(=O)=O)c2C)cc1 was read as NadD block 33*, DNMT1 block -1, SUMO1 PPI mod -5, Scp-1 inhibitor -1, STEP block 3 and LMPTP block 2.
`COc1cccc2c1NC(C(=O)O)C1CC=CC21` (centres undefined) gave NadD block 30, DNMT1 block 98*, SUMO1 PPI mod 52*, Scp-1 inhibitor 74*, STEP block 70* and LMPTP block 52*.
C[C@H](CO)N1C[C@H](C)[C@@H](CN(C)Cc2ccc(C(=O)O)cc2)Oc2ccc(NS(C)(=O)=O)cc2C1=O was read as NadD block 2, DNMT1 block 4, SUMO1 PPI mod 3, Scp-1 inhibitor 9, STEP block -3 and LMPTP block 0.
For CCCCCC(=O)NC(NC(=S)NC1CCS(=O)(=O)C1)C(Cl)(Cl)Cl (centres undefined) the results were NadD block 1, DNMT1 block 6, SUMO1 PPI mod 59*, Scp-1 inhibitor -4, STEP block -1 and LMPTP block -1.
CN(C(=O)CCc1nnc(Cc2ccc(-c3ccccc3)cc2)o1)C1CCOCC1 was read as NadD block -1, DNMT1 block -1, SUMO1 PPI mod 3, Scp-1 inhibitor -5, STEP block 0 and LMPTP block -1.
CNC(=O)c1ccc(CNC(=O)OCC(F)(F)F)cc1 was read as NadD block -5, DNMT1 block -4, SUMO1 PPI mod 0, Scp-1 inhibitor 0, STEP block 0 and LMPTP block 0.
Screening COc1ccc(C)cc1Nc1n[n+](-c2ccccc2)c(-c2ccc(N(C)C)cc2)s1 returned NadD block 10, DNMT1 block 60*, SUMO1 PPI mod -44, Scp-1 inhibitor 14, STEP block -1 and LMPTP block 6.
Cn1c(=O)cc(OCC(=O)NCCc2ccc(Cl)cc2)c2ccccc21 was read as NadD block -8, DNMT1 block 1, SUMO1 PPI mod 1, Scp-1 inhibitor -6, STEP block -1 and LMPTP block -2.
Screening Nc1ccc(NC(=O)c2ccc(C(=O)Nc3ccc(N)cc3)cc2)cc1 returned NadD block 9, DNMT1 block -22, SUMO1 PPI mod 59*, Scp-1 inhibitor -10, STEP block 39 and LMPTP block 6.
For CC1CCN(Cc2c(C(=O)N/N=C/c3cc(Cl)ccc3O)nnn2-c2nonc2N)CC1 the results were NadD block 30*, DNMT1 block 42, SUMO1 PPI mod -7, Scp-1 inhibitor -10, STEP block 0 and LMPTP block -1.
COc1cccc2c1[C@@H]1CN(CCCCn3c(=O)[nH]c4c(sc5ncc(-c6ccccc6)nc54)c3=O)C[C@@H]1CO2 was read as NadD block 20, DNMT1 block -11, SUMO1 PPI mod -17, Scp-1 inhibitor 14, STEP block 6 and LMPTP block 67*.
`COc1ccccc1NC(=O)NCCN1CCCCC1` gave NadD block -7, DNMT1 block -1, SUMO1 PPI mod 0, Scp-1 inhibitor 0, STEP block 3 and LMPTP block -3.
For C/C=C(/C(=C/C)c1ccc(O)cc1)c1ccc(O)cc1 the results were NadD block -8, DNMT1 block -27, SUMO1 PPI mod 16, Scp-1 inhibitor -14, STEP block -6 and LMPTP block 1.
Screening O=C(O)c1c2c(nc3ccccc13)/C(=C/c1ccc(O)cc1)CC2 returned NadD block 0, DNMT1 block 87*, SUMO1 PPI mod 19, Scp-1 inhibitor 62*, STEP block 41* and LMPTP block 17.
CCCSc1nc2c(c(=O)[nH]c(=O)n2C)n1Cc1ccccc1 was read as NadD block 1, DNMT1 block -3, SUMO1 PPI mod 6, Scp-1 inhibitor 6, STEP block 0 and LMPTP block -2.
Screening COc1cccc(CNc2ccc(S(=O)(=O)Nc3nccs3)cc2)c1O returned NadD block 9, DNMT1 block -1, SUMO1 PPI mod 38*, Scp-1 inhibitor -5, STEP block 2 and LMPTP block 0.
`CS(=O)(=O)Nc1ccc(C(=O)NC2CCCCC2)cc1` gave NadD block 4, DNMT1 block 1, SUMO1 PPI mod 4, Scp-1 inhibitor -5, STEP block -1 and LMPTP block -1.
COc1cccc(-c2nn3c(-c4ccco4)nnc3s2)c1 was read as NadD block 4, DNMT1 block 6, SUMO1 PPI mod 15, Scp-1 inhibitor 0, STEP block 2 and LMPTP block 0.
For COc1ccc(Cl)cc1Nc1nnc(-c2ccncc2)s1 the results were NadD block -13, DNMT1 block 39, SUMO1 PPI mod 96*, Scp-1 inhibitor 90*, STEP block 83* and LMPTP block 0.
COc1ccc(C(=S)N2CCCCCC2)cc1 was read as NadD block 3, DNMT1 block -13, SUMO1 PPI mod 2, Scp-1 inhibitor -12, STEP block 6 and LMPTP block 1.
Screening CN(C)S(=O)(=O)N(Cc1ccc(Br)cc1)c1ccccc1 returned NadD block -2, DNMT1 block -4, SUMO1 PPI mod -2, Scp-1 inhibitor -11, STEP block 2 and LMPTP block 2.
Screening CCCCCC(=O)N1CC2(CC(c3cccc(NC(=O)CC(c4ccccc4)c4ccccc4)c3)=NO2)C[C@@H]1C(N)=O (some centres undefined) returned NadD block 10, DNMT1 block -15, SUMO1 PPI mod 2, Scp-1 inhibitor -4, STEP block 2 and LMPTP block 3.
